How the values were obtained:
[1] = molecular target: Disintegrin and metalloproteinase domain-containing protein 17 (Homo sapiens, UniProt P78536); test: Inhibition of recombinant human C-terminal His6-tagged ADAM17 (Arg215 to Asn671 residues) expressed in baculovirus infected Sf21 cells using Mca-PLAQAV-Dpa-RSSSR-NH2 as substrate by fluorescence spectrophotometric method
Outline: (§1)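 Enzymes and their substrates were obtained as in earlier work, and inhibition was run by a previously reported protocol. Ki values were measured in triplicate.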

[2] = molecular target: T1, Disintegrin and metalloproteinase domain-containing protein 10 (Homo sapiens) (UniProt O14672); test: Inhibition of recombinant human C-terminal His10-tagged ADAM10 (Thr214 to Glu672 residues) expressed in baculovirus infected Sf21 cells at 10 uM using McaKPLGL-Dpa-AR-NH2 as substrate by fluorescence spectrophotometric method relative to control
T1 sequence (whole entry): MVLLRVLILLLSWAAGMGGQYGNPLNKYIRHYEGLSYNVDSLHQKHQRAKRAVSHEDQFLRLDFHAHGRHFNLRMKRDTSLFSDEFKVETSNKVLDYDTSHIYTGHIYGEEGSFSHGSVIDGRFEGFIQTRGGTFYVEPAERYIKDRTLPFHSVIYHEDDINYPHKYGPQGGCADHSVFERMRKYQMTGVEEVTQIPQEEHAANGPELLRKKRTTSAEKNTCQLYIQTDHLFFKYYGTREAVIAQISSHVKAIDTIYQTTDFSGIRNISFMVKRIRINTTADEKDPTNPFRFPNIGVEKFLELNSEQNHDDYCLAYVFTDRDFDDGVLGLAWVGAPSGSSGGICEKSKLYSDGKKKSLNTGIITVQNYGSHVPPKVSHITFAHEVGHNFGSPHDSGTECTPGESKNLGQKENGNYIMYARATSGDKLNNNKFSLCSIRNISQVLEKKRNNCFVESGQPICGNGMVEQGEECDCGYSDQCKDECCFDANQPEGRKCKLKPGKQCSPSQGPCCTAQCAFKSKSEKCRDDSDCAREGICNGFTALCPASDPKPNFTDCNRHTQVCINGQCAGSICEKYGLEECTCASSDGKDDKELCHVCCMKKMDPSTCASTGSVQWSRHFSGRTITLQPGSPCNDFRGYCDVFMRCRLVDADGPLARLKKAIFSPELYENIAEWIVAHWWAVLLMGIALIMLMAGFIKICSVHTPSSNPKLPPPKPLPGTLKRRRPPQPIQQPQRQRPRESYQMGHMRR
Outline: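 Single inhibitor concentration of 10 μM, reported as percent inhibition. Enzymes and substrates as in earlier work, with inhibition run by a previously reported protocol.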

[3] = molecular target: Macrophage metalloelastase (Homo sapiens, UniProt P39900); test: Inhibition of recombinant human MMP12 catalytic domain using Mca-PLGL-DpaAR-NH2 as substrate by fluorescence spectrophotometric method; outline: as §1
Neutrophil collagenase = Neutrophil collagenase (Homo sapiens, UniProt P22894); test: Inhibition of recombinant human MMP8 catalytic domain (Phe99 to Gln269 residues) expressed in Escherichia coli using McaKPLGL-Dpa-AR-NH2 as substrate by fluorescence spectrophotometric method; outline: as §1
Chain of Neutrophil collagenase (P22894 whole entry, the tested form may be a part): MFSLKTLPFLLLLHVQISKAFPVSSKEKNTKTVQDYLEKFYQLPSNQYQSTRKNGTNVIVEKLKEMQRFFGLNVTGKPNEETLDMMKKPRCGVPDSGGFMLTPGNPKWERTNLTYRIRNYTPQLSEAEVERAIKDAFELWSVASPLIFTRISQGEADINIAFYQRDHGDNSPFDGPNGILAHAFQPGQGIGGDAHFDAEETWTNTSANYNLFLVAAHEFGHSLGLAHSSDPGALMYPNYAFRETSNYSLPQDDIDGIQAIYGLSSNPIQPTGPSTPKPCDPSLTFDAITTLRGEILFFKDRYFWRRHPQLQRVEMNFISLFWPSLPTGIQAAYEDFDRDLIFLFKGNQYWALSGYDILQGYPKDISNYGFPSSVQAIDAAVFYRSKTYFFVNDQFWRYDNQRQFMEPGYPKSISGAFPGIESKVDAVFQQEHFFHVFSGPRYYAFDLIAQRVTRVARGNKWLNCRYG

Chain of Disintegrin and metalloproteinase domain-containing protein 17 (P78536 whole entry, the tested form may be a part): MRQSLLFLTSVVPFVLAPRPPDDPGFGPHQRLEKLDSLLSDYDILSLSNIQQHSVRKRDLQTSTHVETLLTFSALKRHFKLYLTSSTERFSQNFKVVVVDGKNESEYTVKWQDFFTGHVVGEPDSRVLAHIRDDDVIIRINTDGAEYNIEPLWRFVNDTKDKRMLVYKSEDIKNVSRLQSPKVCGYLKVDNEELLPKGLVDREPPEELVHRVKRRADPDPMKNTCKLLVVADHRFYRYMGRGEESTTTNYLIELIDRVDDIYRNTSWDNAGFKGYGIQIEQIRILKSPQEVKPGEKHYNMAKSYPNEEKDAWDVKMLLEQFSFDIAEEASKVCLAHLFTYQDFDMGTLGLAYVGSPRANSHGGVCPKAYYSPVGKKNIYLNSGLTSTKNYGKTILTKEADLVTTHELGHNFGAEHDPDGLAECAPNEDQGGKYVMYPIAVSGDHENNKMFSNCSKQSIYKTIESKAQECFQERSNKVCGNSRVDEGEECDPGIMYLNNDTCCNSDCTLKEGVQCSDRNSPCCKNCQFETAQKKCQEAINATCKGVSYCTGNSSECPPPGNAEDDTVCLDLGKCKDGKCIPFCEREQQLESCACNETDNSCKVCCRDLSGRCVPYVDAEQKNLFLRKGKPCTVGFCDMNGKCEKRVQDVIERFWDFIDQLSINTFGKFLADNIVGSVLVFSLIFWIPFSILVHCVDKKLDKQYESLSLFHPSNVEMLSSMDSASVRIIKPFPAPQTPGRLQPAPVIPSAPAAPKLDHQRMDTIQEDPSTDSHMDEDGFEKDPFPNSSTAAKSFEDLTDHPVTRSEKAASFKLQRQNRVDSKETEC
Chain of Macrophage metalloelastase (P39900 whole entry, the tested form may be a part): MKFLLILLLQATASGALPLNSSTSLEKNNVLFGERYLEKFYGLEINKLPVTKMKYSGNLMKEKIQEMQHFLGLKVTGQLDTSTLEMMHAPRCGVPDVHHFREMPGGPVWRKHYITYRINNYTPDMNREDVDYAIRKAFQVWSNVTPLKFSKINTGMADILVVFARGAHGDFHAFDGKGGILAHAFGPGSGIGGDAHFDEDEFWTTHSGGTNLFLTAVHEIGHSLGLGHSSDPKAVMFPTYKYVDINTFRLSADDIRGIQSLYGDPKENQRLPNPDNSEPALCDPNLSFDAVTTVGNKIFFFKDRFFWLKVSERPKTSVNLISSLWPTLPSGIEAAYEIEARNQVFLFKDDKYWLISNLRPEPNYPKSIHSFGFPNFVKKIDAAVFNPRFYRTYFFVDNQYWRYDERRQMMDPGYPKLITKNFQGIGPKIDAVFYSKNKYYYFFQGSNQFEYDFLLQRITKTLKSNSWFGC

Ki [1]: 61 nM
inhibition [2]: 3%
Ki [3]: 29.5 nM
Ki (Neutrophil collagenase): 3.01 nM
SMILES: CN1CC2(CC2)C[C@H](C(=O)NO)[C@H]1C(=O)N1CCN(c2ccc(C(F)(F)F)cn2)CC1

From ChEMBL document CHEMBL4145666, “In Search of Selectivity in Inhibition of ADAM10” (ACS Med Chem Lett, 2018)
